Experiments:
Homo sapiens [1] = species on record: Homo sapiens; assay: Selectivity for human dopamine D2L receptor over human dopamine D4 receptor
D(2) dopamine receptor [2] = biological target: T1, D(2) dopamine receptor (Homo sapiens, UniProt P14416); assay: Displacement of [125I]IABN from human dopamine D2L receptor expressed in HEK293 cells; assay type: cell-based
D(4) dopamine receptor = biological target: T2, D(4) dopamine receptor (Homo sapiens, UniProt P21917); assay: Displacement of [125I]IABN from human dopamine D4 receptor expressed in HEK293 cells; assay type: cell-based
T2 sequence (P21917 whole entry): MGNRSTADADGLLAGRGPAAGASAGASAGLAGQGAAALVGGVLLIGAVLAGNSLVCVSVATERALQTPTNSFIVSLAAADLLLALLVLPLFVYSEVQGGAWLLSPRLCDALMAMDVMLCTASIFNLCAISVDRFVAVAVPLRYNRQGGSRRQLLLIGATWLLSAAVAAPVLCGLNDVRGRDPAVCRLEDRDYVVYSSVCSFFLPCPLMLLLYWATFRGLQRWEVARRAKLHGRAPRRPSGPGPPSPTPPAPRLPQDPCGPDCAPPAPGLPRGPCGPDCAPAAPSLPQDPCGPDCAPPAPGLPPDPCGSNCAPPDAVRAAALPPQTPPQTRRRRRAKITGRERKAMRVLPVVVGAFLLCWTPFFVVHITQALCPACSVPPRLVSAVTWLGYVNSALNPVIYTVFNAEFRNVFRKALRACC
Outline: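 Competition binding on HEK 293 cells transfected with human D2L or D4 dopamine receptors; radioligand [125I]IABN displaced by test ligand; Ki values derived.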

Homo sapiens [3] = species on record: Homo sapiens; assay: Selectivity for human dopamine D2L receptor over human dopamine D3 receptor
D(3) dopamine receptor [4] = biological target: T3, D(3) dopamine receptor (Homo sapiens, UniProt P35462); assay: Displacement of [125I]IABN from human dopamine D3 receptor expressed in HEK293 cells; assay type: cell-based
T3 sequence (P35462 whole entry): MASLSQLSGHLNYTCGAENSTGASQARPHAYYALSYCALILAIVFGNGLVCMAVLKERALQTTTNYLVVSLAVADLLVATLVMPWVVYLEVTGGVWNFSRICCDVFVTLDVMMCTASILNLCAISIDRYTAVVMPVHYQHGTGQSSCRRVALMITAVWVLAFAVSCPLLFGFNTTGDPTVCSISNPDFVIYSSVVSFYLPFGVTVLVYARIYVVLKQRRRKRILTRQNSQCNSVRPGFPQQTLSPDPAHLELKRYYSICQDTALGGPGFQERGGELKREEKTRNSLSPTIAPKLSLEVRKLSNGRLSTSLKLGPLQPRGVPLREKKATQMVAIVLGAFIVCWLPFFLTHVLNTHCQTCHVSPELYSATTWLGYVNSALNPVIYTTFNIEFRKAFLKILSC

D(3) dopamine receptor [5] = biological target: T3, D(3) dopamine receptor; assay: Antagonist activity at human dopamine D3 receptor expressed in CHO cells assessed as inhibition of quinpirole stimulated mitogenesis; assay type: functional, cell-based
D(2) dopamine receptor [6] = biological target: T1, D(2) dopamine receptor; assay: Antagonist activity at human dopamine D2 receptor expressed in CHO cells assessed as inhibition of quinpirole stimulated mitogenesis; assay type: functional, cell-based
Outline: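 Functional mitogenesis assay in CHO cells transfected with human D2 receptor; antagonism measured as inhibition of quinpirole-stimulated mitogenesis (agonism tested as stimulation); EC50 reported; run via NIDA CTDP contract protocol.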

T1 sequence (P14416 whole entry): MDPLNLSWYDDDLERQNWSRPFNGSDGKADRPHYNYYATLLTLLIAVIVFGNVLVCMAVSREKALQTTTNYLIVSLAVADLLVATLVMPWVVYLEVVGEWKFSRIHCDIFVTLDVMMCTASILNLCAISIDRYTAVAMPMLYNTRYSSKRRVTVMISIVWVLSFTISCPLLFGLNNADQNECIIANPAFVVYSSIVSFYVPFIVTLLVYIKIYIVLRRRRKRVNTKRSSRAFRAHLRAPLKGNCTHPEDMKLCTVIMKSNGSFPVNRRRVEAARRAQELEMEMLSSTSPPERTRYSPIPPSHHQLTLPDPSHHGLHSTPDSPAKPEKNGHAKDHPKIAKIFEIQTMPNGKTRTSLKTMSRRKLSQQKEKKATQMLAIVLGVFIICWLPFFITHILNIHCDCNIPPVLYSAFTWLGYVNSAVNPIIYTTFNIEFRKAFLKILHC

SMILES	Ratio Ki (Homo sapiens [1])	Ki (D(2) dopamine receptor [2])	Ki (D(4) dopamine receptor)	Ratio Ki (Homo sapiens [3])	Ki (D(3) dopamine receptor [4])	EC50 (D(3) dopamine receptor [5])	EC50 (D(2) dopamine receptor [6])
OC1(c2ccc(Cl)cc2)CCCN(Cc2c[nH]c3ccccc23)C1 (stereo unspecified)	1	4270 nM	2440 nM	1	4270 nM	–	–
OC1(c2cccc(Cl)c2Cl)CCN(Cc2c[nH]c3ccccc23)CC1	59	26.1 nM	1550 nM	10	273 nM	232 nM	34.3 nM
OCC1(c2ccc(Cl)cc2)CCN(Cc2c[nH]c3ccccc23)CC1	1	2370 nM	1940 nM	0.04	106 nM	–	–
CSc1ccc(C2(O)CCN(Cc3coc4ccccc34)CC2)cc1	3	54 nM	153 nM	3	139 nM	–	–
COC(=O)C1(c2ccc(Cl)cc2)CCN(Cc2c[nH]c3ccccc23)CC1	66	60 nM	3930 nM	9	544 nM	–	76.7 nM
OC1(c2ccc(Cl)cc2)CCCN(Cc2c[nH]c3ccccc23)CC1 (stereo unspecified)	19	201 nM	3870 nM	10	2100 nM	–	260 nM
OC1(c2cccc(C(F)(F)F)c2)CCN(Cc2c[nH]c3ccccc23)CC1	35	106 nM	3750 nM	5	570 nM	–	69.1 nM
CSc1ccc(C2(O)CCN(Cc3c[nH]c4ccccc34)CC2)cc1	13	23.9 nM	319 nM	27	638 nM	–	–
COC1(c2ccc(Cl)cc2)CCN(Cc2c[nH]c3ccccc23)CC1	–	68.1 nM	34.1 nM	4	262 nM	248 nM	34.7 nM
COc1ccc(C2(O)CCN(Cc3c[nH]c4ccccc34)CC2)cc1	4	177 nM	679 nM	12	2130 nM	–	–
CCOC(=O)C1(c2ccc(Cl)cc2)CCN(Cc2c[nH]c3ccccc23)CC1	60	58.8 nM	3520 nM	12	724 nM	–	–
OC1(c2ccc(Cl)cc2)CCN(Cc2cc3ccccc3[nH]2)CC1	–	> 10000 nM	> 20000 nM	–	–	–	–
COc1ccc2[nH]cc(CN3CCC(O)(c4ccc(SC)cc4)CC3)c2c1	103	5.5 nM	567 nM	105	580 nM	–	–
OC1(c2cccc(Cl)c2)CCN(Cc2c[nH]c3ccccc23)CC1	27	129 nM	3540 nM	3	450 nM	–	83.4 nM
Cn1cc(CN2CCC(O)(c3ccc(Cl)cc3)CC2)c2ccccc21	174	29.6 nM	5140 nM	8	238 nM	98.6 nM	20 nM
FC1(c2ccc(Cl)cc2)CCN(Cc2c[nH]c3ccccc23)CC1	3	120 nM	365 nM	2	211 nM	–	–
OC1(c2ccc(Cl)cc2)CCN(Cc2coc3ccccc23)CC1	19	21 nM	404 nM	3	53 nM	–	–

SMILES	Ratio Ki (Homo sapiens [1])	Ki (D(2) dopamine receptor [2])	Ki (D(4) dopamine receptor)	Ratio Ki (Homo sapiens [3])	Ki (D(3) dopamine receptor [4])	EC50 (D(3) dopamine receptor [5])	EC50 (D(2) dopamine receptor [6])
OC1(c2ccc(F)cc2)CCN(Cc2c[nH]c3ccccc23)CC1	48	127 nM	6090 nM	4	490 nM	–	–
OC1(c2ccc(Cl)c(Cl)c2)CCN(Cc2coc3ccccc23)CC1	8	21 nM	167 nM	1	28 nM	–	–
CC(=O)NCC1(c2ccc(Cl)cc2)CCN(Cc2c[nH]c3ccccc23)CC1	2	2000 nM	4450 nM	6	12500 nM	–	–
CCCCCCOc1ccc(C2(O)CCN(Cc3c[nH]c4ccccc34)CC2)cc1	9	159 nM	1490 nM	12	1950 nM	–	216 nM
OC1(c2ccccc2Cl)CCN(Cc2c[nH]c3ccccc23)CC1	7	382 nM	2820 nM	5	1860 nM	–	586 nM
OC1(Cc2ccc(Cl)cc2)CCN(Cc2c[nH]c3ccccc23)CC1	1	2890 nM	3930 nM	2	5480 nM	–	–
NC1(c2ccc(Cl)cc2)CCN(Cc2c[nH]c3ccccc23)CC1	12	184 nM	2290 nM	2	382 nM	–	–
C=CCOC1(c2ccc(Cl)cc2)CCN(Cc2c[nH]c3ccccc23)CC1	7	165 nM	1190 nM	4	718 nM	–	–
CC(=O)NC1(c2ccc(Cl)cc2)CCN(Cc2c[nH]c3ccccc23)CC1	4	83.1 nM	348 nM	2	193 nM	–	24.8 nM
OC1(c2ccc(Cl)cc2)CCN(Cc2c[nH]c3ccccc23)CC1	–	–	1520 nM	–	163 nM	90.4 nM	–
OC1(c2ccc(Cl)cc2)CCN(Cc2n[nH]c3ccccc23)CC1	4	548 nM	2150 nM	1	440 nM	–	–
OC1(c2ccc(Cl)c(Cl)c2)CCN(Cc2n[nH]c3ccccc23)CC1	2	438 nM	677 nM	0.4	156 nM	–	–
OC1(c2ccc(-c3ccccc3)cc2)CCN(Cc2c[nH]c3ccccc23)CC1	1	98.4 nM	129 nM	5	467 nM	–	–
NCC1(c2ccc(Cl)cc2)CCN(Cc2c[nH]c3ccccc23)CC1	–	> 10000 nM	> 20000 nM	–	> 5000 nM	–	–
Oc1ccc(C2(O)CCN(Cc3c[nH]c4ccccc34)CC2)cc1	0.3	5360 nM	1360 nM	3	16800 nM	–	–
N#CC1(c2ccc(Cl)cc2)CCN(Cc2c[nH]c3ccccc23)CC1	11	199 nM	2270 nM	3	684 nM	–	225 nM

— ChEMBL document CHEMBL1138415, “Analogues of the dopamine D2 receptor antagonist L741,626: Binding, function, and SAR” (Bioorg Med Chem Lett, 2007)
